Experimental data as given in ChEMBL document CHEMBL1141288, “Antimalarial and antituberculous poly-O-acylated jatrophane diterpenoids from Pedilanthus tithymaloides” (J Nat Prod, 2007).
In brackets after ≈: the same amount, converted by molar mass. Activity calls are given as the source filed them. The rule behind the calls is not given here.

Legend:
Plasmodium falciparum [1] = experiment: Antimalarial activity against Plasmodium falciparum K1 by microculture radioisotope assay; type: functional, organism-based
How it was run: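 The P. falciparum K1 strain is multidrug-resistant and was kept in continuous culture. In vitro activity was measured by the microculture radioisotope technique.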

[2] = test system: Mycobacterium tuberculosis; experiment: Antitubercular activity against Mycobacterium tuberculosis H37Ra by alamar blue microplate assay; type: functional
Candida albicans [3] = experiment: Antifungal activity against Candida albicans ATCC 90028 at 50 ug/mL by tetrazolium/formazan assay; type: functional, organism-based
How it was run: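 Candida albicans ATCC 90028 tested with a tetrazolium/formazan assay. Compounds were run at 50 µg/mL. Amphotericin B served as the positive control and DMSO as the negative control.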

Plasmodium falciparum [4] = experiment: Antimalarial activity against Plasmodium falciparum K1 at 10 ug/mL by microculture radioisotope assay; type: functional, organism-based
Candida albicans [5] = experiment: Antifungal activity against Candida albicans ATCC 90028 by tetrazolium/formazan assay; type: functional, organism-based

Q: What does the source list for `CC(=O)O/C1=C(\C)[C@@H](O)[C@H]2[C@@H](OC(=O)c3ccccc3)[C@@H](C)[C@H](O)[C@]2(OC(C)=O)[C@H](OC(C)=O)/C(C)=C/CC(C)(C)[C@@H](OC(C)=O)[C@H]1OC(C)=O`?
A: IC50 (Plasmodium falciparum [1]): 6 µM; MIC [2]: 100 mg/L (≈ 140 µM)

Q: Which results are given for `CC(=O)O[C@H]1C[C@@H](OC(=O)c2ccccc2)/C(C)=C\[C@H]2[C@@H](OC(=O)c3ccccc3)[C@@H](C)[C@H](O)[C@]2(OC(C)=O)[C@H](O)[C@@](C)(O)/C=C/C1(C)C`?
A: IC50 (Plasmodium falciparum [1]): 5.9 µM; MIC [2]: 12.5 mg/L (≈ 18.4 µM); Activity (Candida albicans [3]): inactive

Q: Which IC50 (Plasmodium falciparum [1]) does the source give for `CC(=O)O/C1=C(\C)[C@@H](O)[C@H]2[C@@H](OC(=O)c3ccccc3)[C@@H](C)[C@H](OC(C)=O)[C@]2(OC(C)=O)[C@H](OC(C)=O)/C(C)=C/CC(C)(C)[C@@H](OC(C)=O)[C@H]1OC(C)=O` here?
A: 5.8 µM

Q: What about the MIC [2] of the same compound?
A: 50 mg/L (≈ 65.9 µM)

Q: What about the Activity (Candida albicans [3]) of the same compound?
A: inactive

Q: With `CC(=O)O[C@@H]1/C(C)=C/CC(C)(C)[C@@H](OC(C)=O)[C@@H](OC(C)=O)C(=O)/C(C)=C\[C@H]2[C@@H](OC(=O)c3ccccc3)[C@@H](C)[C@H](OC(C)=O)[C@]12OC(C)=O` as the compound, how does the IC50 (Plasmodium falciparum [1]) read?
A: 4 µM

Q: And the MIC [2]?
A: 50 mg/L (≈ 71.6 µM)

Q: How did the MIC [2] turn out when `NNC(=O)c1ccncc1` [ISONIAZID] was run?
A: 0.1 mg/L (≈ 0.729 µM)

Q: `CC(=O)O[C@H]1C[C@@H](O)/C(C)=C\[C@H]2[C@@H](OC(=O)c3ccccc3)[C@@H](C)[C@H](O)[C@]2(OC(C)=O)[C@H](O)[C@@](C)(O)/C=C/C1(C)C` was tested. Which Activity (Plasmodium falciparum [4]) did it give?
A: inactive

Q: What about the MIC [2] of the same compound?
A: 100 mg/L (≈ 174 µM)

Q: What about the Activity (Candida albicans [3]) of the same compound?
A: inactive

Q: `C[C@@H]1[C@H](O)[C@@H](C)/C=C/C=C/C=C/C=C/C=C/C=C/C=C/[C@H](O[C@@H]2O[C@H](C)[C@@H](O)[C@H](N)[C@@H]2O)C[C@@H]2O[C@](O)(C[C@@H](O)C[C@@H](O)[C@H](O)CC[C@@H](O)C[C@@H](O)CC(=O)O[C@H]1C)C[C@H](O)[C@H]2C(=O)O` (stereo in doubt) [AMPHOTERICIN B] was tested. Which IC50 (Candida albicans [5]) did it give?
A: 0.068 mg/L (≈ 0.0736 µM)

Q: `NC[C@H]1O[C@H](O[C@H]2[C@H](O)[C@@H](O[C@H]3O[C@H](CO)[C@@H](O)[C@H](N)[C@H]3O)[C@H](N)C[C@@H]2N)[C@H](O)[C@@H](O)[C@@H]1O` [KANAMYCIN] was tested. Which MIC [2] did it give?
A: 2.5 mg/L (≈ 5.16 µM)

Q: Which IC50 (Plasmodium falciparum [1]) does the source give for `C[C@H]1[C@@H](O)O[C@@H]2O[C@@]3(C)CC[C@H]4[C@H](C)CC[C@@H]1[C@@]24OO3` [ARTENIMOL] here?
A: 0.0036 µM
